Reference: ChEMBL document CHEMBL1166005, “Discovery of tetrahydro-beta-carbolines as inhibitors of the mitotic kinesin KSP” (Bioorg Med Chem, 2010)

Columns and labels:
A549 = assay: Antiproliferative activity against human A549 cells after 48 hrs by SRB assay; settings: A549, 48 h
[1] = molecular target: T1, Kinesin-like protein KIF11 (Homo sapiens, UniProt P52732); assay: Inhibition of human Eg5 expressed in Escherichia coli assessed as microtubule-activated ATPase activity by spectrophotometry
T1 sequence (P52732 whole entry): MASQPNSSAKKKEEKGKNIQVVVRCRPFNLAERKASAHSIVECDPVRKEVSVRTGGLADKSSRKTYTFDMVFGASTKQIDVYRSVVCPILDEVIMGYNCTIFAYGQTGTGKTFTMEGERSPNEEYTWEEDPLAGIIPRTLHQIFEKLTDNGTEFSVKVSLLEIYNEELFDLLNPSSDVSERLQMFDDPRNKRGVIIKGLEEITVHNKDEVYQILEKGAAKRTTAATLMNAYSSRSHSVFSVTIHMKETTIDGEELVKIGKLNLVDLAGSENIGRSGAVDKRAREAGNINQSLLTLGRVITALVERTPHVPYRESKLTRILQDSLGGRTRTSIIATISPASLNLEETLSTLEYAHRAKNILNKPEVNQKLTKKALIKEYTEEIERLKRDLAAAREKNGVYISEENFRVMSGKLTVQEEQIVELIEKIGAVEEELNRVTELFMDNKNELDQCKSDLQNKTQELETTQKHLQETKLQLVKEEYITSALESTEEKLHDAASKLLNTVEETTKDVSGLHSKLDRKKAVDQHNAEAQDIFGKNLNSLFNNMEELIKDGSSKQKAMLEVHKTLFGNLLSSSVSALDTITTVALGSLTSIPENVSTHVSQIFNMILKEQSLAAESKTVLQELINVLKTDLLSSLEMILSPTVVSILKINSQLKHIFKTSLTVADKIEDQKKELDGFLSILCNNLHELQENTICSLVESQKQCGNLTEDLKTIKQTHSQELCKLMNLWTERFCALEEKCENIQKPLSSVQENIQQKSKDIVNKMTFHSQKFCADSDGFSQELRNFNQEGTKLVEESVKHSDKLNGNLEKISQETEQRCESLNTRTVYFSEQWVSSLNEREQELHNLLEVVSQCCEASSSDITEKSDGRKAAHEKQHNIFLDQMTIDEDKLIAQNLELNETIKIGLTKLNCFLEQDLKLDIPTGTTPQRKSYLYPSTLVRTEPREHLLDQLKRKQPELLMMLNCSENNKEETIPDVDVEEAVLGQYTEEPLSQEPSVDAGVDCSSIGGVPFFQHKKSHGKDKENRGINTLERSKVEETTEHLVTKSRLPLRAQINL
Procedure, shortened: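 Eg5 residues 2-386 expressed from pET28a in E. coli (0.5 mM IPTG, 20 h at 20 °C), purified on SP-Sepharose then Mono-Q, and dialyzed into PIPES pH 7.5 ATPase buffer. Assay contained 20 mM PIPES pH 7.5, 5.0 mM MgCl2, 1 mM EGTA, paclitaxel-stabilized MTs, ATP and 2% DMSO. Started with ATP, 37 °C for 30 min; Pi detected by malachite green with citrate stop, A610. No-enzyme and no-MT backgrounds subtracted; means of ≥3 experiments.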

HepG2 = assay: Antiproliferative activity against human HepG2 cells after 48 hrs by SRB assay; settings: HepG2, 48 h
HT-29 = assay: Antiproliferative activity against human HT-29 cells after 48 hrs by SRB assay; settings: HT-29, 48 h
PC-3 = assay: Antiproliferative activity against human PC3 cells after 48 hrs by SRB assay; settings: PC-3, 48 h
AGS = assay: Antiproliferative activity against human AGS cells after 48 hrs by SRB assay

Row | Structure (SMILES) | IC50 (A549) | IC50 [1] | IC50 (HepG2) | IC50 (HT-29) | IC50 (PC-3) | IC50 (AGS)
1 | CC(C)C(=O)N1CCc2c([nH]c3ccc(Cl)cc23)C1c1c[nH]c2ccccc12 (racemic) | 6.83 µM | 1700 nM |  |  |  | 
2 | CCC(c1nc2cc(Cl)ccc2c(=O)n1Cc1ccccc1)N(CCCN(C)C)C(=O)c1ccc(Br)cc1 (stereo not given) [CK0106023] | 7.02 µM | 49 nM | > 10 µM | 3.33 µM | > 10 µM | 5.1 µM
3 | Nc1ccc(C(=O)N2CCc3c([nH]c4ccc(Cl)cc34)C2c2cccc(O)c2)cc1 (racemic) | 6.66 µM | 76 nM | 8.52 µM | 6.3 µM | 7.3 µM | 6.07 µM
4 | CCCN1CCc2c([nH]c3ccc(Cl)cc23)C1c1cccc(O)c1 (racemic) | 1.55 µM | 169 nM |  |  |  | 
5 | NCCCN1CCc2c([nH]c3ccc(Cl)cc23)C1c1cccc(O)c1 (racemic) | 6.73 µM | 204 nM |  |  |  | 
6 | CCCC(=O)N1CCc2c([nH]c3ccc(Cl)cc23)C1c1c[nH]c2ccccc12 (racemic) | 9.11 µM | 163 nM | 7.64 µM | 5.86 µM | 7.29 µM | 7.06 µM
7 | CCC(=O)N1C(C(=O)O)Cc2c([nH]c3ccccc23)C1c1cccc(O)c1 (racemic) | > 10 µM | 118 nM |  |  |  | 
8 | CN1CCc2c([nH]c3ccc(Cl)cc23)C1c1cccc(O)c1 (racemic) | 1.38 µM | 664 nM | > 10 µM | 7.4 µM | > 10 µM | 0.75 µM
9 | NCCN1CCc2c([nH]c3ccc(Cl)cc23)C1c1cccc(O)c1 (racemic) | 8.7 µM | 7 nM |  |  |  | 
10 | CCCC(=O)N1CCc2c([nH]c3ccc(C)cc23)C1c1c[nH]c2ccccc12 (racemic) | > 10 µM | < 1 nM |  |  |  | 
11 | NCCC(=O)N1CCc2c([nH]c3ccc(Cl)cc23)C1c1c[nH]c2ccccc12 (racemic) | 1.79 µM | 43 nM | > 10 µM | 6.28 µM | 1.55 µM | 6.16 µM
12 | NCCNC(=O)C1Cc2c([nH]c3ccccc23)C(c2cccc(O)c2)N1 (racemic) | > 10 µM | 65 nM |  |  |  | 
13 | CC(C)Oc1cccc(C2c3[nH]c4ccc(Cl)cc4c3CCN2CCN)c1 (racemic) | 8.7 µM |  | > 10 µM | 7.44 µM | > 10 µM | 8.39 µM
14 | CCOC(=O)C1Cc2c([nH]c3ccccc23)C(c2cccc(O)c2)N1C(C)=O (racemic) | > 10 µM | 724 nM |  |  |  | 
15 | CCOC(=O)C1Cc2c([nH]c3ccccc23)C(c2cccc(O)c2)N1C(=O)CC (racemic) | > 10 µM | 75 nM |  |  |  | 
16 | CCCC(=O)N1C(C(=O)O)Cc2c([nH]c3ccccc23)C1c1cccc(O)c1 (racemic) | > 10 µM | 3450 nM |  |  |  | 

Row | Structure (SMILES) | IC50 (A549) | IC50 [1] | IC50 (HepG2) | IC50 (HT-29) | IC50 (PC-3) | IC50 (AGS)
17 | NCCCCN1CCc2c([nH]c3ccc(Cl)cc23)C1c1cccc(O)c1 (racemic) | 9.06 µM | 347 nM |  |  |  | 
18 | Cc1ccc2[nH]c3c(c2c1)CCN(C(=O)C(C)C)C3c1c[nH]c2ccccc12 (racemic) | > 10 µM | 216 nM |  |  |  | 
19 | CCCC(=O)N1C(C(=O)OCC)Cc2c([nH]c3ccccc23)C1c1cccc(O)c1 (racemic) | > 10 µM | 224 nM |  |  |  | 
20 | Cc1ccc2[nH]c3c(c2c1)CCN(CCN)C3c1cccc(O)c1 (racemic) | 7.79 µM | 237 nM |  |  |  | 
21 | Cc1ccc2[nH]c3c(c2c1)CCN(C(=O)c1ccc(N)cc1)C3c1cccc(O)c1 (racemic) | 7.93 µM | 50 nM | > 10 µM | 7.47 µM | > 10 µM | 8.86 µM
22 | CCOC(=O)C1Cc2c([nH]c3ccccc23)C(c2cccc(O)c2)N1C(=O)C(C)C (racemic) | > 10 µM | 380 nM |  |  |  | 
23 | NCCC(=O)N1CCc2c([nH]c3c(Cl)cccc23)C1c1cccc(O)c1 (racemic) | 0.94 µM | 40 nM | 7.47 µM | 5.75 µM | 1.28 µM | 1.31 µM
24 | O=C(NCCO)C1Cc2c([nH]c3ccccc23)C(c2cccc(O)c2)N1 (racemic) | > 10 µM | 290 nM |  |  |  | 
25 | CC(N)C(=O)N1CCc2c([nH]c3ccc(Cl)cc23)C1c1cccc(O)c1 (stereo not given) | 5.65 µM | 483 nM |  |  |  | 
26 | Cc1ccc2[nH]c3c(c2c1)CCN(CCCN)C3c1cccc(O)c1 (racemic) | 6.86 µM | 83 nM |  |  |  | 
27 | CC(=O)N1CCc2c([nH]c3ccc(Cl)cc23)C1c1c[nH]c2ccccc12 (racemic) | 9.8 µM | 337 nM |  |  |  | 
28 | Cc1ccc2[nH]c3c(c2c1)CCN(C)C3c1cccc(O)c1 (racemic) | 8.73 µM | 462 nM |  |  |  | 
29 | Cc1ccc2[nH]c3c(c2c1)CCN(CCCCN)C3c1cccc(O)c1 (racemic) | 9.19 µM | 454 nM |  |  |  | 
30 | Cc1ccc2[nH]c3c(c2c1)CCN(Cc1ccccc1)C3c1cccc(O)c1 (racemic) | 6.86 µM | 12400 nM |  |  |  | 
31 | Oc1cccc(C2c3[nH]c4ccc(Cl)cc4c3CCN2Cc2ccccc2)c1 (racemic) | 5.7 µM | 710 nM |  |  |  | 
32 | CC(=O)N1CCc2c([nH]c3ccc(C)cc23)C1c1c[nH]c2ccccc12 (racemic) | > 10 µM | 51 nM |  |  |  | 
